The source made the active and inactive calls. The calls are words filed in the database; no cut-off is given here.
How the values were obtained:
[1] = molecular target: 5-hydroxytryptamine receptor 4 (Homo sapiens) (UniProt Q13639); assay: Agonist activity at human 5-HT4R expressed in GloSensor-22F6 expressing 2B2 cells co-expressing Galpha-s assessed as increase in cAMP accumulation up to 60 mins by luminometry relative to control 5-HT; format: functional, cell-based
Outline: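 Cells carrying a cAMP luminescence biosensor were additionally transduced with Gαs and human 5-HT4R, then seeded at 25 x 10³ cells/well 24 h ahead. Ligands (up to 10 µM) were added with 1 mM final IBMX.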

[2] = molecular target: 5-hydroxytryptamine receptor 4 (Homo sapiens) (UniProt Q13639); assay: Partial agonist activity at Rluc-tagged human 5-HT4 receptor expressed in human SH-5YSY cells co-expressing RGFP-fused to Gbeta1 assessed as inhibition of serotonin-induced coupling by BRET assay; format: functional, cell-based
[3] = molecular target: 5-hydroxytryptamine receptor 4 (Cavia porcellus, UniProt O70528); assay: Displacement of [3H]GR113808 from serotonin 5-HT4 receptor in Dunkin-Hartley guinea pigs striatal nuclei membranes incubated for 30 mins by liquid scintillation counting
5-hydroxytryptamine receptor 4, sequence (O70528 whole entry): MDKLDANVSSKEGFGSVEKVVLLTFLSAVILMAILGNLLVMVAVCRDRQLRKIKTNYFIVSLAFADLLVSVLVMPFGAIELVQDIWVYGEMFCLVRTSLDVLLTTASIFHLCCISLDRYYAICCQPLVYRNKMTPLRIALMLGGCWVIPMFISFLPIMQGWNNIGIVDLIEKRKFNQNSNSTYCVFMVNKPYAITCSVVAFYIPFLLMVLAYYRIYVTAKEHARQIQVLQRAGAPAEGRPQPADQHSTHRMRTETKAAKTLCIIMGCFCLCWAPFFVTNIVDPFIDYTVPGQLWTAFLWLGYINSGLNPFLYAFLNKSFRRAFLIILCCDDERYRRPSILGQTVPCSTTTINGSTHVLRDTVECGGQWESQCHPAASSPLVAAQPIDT

5-hydroxytryptamine receptor 4 (Homo sapiens), sequence (Q13639 whole entry, the tested form may be a part): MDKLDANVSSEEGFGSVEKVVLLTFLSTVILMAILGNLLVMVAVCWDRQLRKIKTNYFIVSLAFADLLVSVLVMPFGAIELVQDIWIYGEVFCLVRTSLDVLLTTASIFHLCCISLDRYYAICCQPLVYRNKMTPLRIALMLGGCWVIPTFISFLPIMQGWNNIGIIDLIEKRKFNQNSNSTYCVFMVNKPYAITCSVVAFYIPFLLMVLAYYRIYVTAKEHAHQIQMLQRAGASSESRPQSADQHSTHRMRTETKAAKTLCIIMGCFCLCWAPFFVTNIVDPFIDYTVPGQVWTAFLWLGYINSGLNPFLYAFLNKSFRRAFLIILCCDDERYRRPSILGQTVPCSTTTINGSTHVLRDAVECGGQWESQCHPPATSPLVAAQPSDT

Ratio [1]	Activity [2]	Ki [3] [nM]	Structure (SMILES)
0.09	Active		COc1cc(N)c(Cl)cc1C(=O)OCCCN1CCCCC1
0.21	Active	61	COc1cc(N)c(Cl)cc1C(=O)OCCN1CCC(NC(=O)NCCOCCOCCNC(=O)NCC(=O)O)CC1
0.16	Active	9	COc1cc(N)c(Cl)cc1C(=O)OCCN1CCC(NC(=O)NCCOCCOCCOCCOCCOCCOCCOCCOCCn2cc(CNC(=O)NCCCN(C)CCCNC(=O)NCc3cn(CCOCCOCCOCCOCCOCCOCCOCCOCCNC(=O)NC4CCN(CCOC(=O)c5cc(Cl)c(N)cc5OC)CC4)nn3)nn2)CC1
	Active		COc1cc(N)c(Cl)cc1C(=O)N[C@H]1CCN(CCCOc2ccc(F)cc2)C[C@H]1OC
0.18	Active	121	COc1cc(N)c(Cl)cc1C(=O)OCCN1CCC(NC(=O)NCCOCCOCCOCCOCCOCCOCCOCCOCCN=[N+]=[N-])CC1
0.24	Active	13	CCCCNC(=O)NC1CCN(CCOC(=O)c2cc(Cl)c(N)cc2OC)CC1
0.21	Active	30	COc1cc(N)c(Cl)cc1C(=O)OCCN1CCC(NC(=O)OC(C)(C)C)CC1
	Active		COc1cc(N)c(Cl)cc1C(=O)OCCN1CCCCC1
0.15	Active	4	COc1cc(N)c(Cl)cc1C(=O)OCCN1CCC(NC(=O)NCCOCCOCCNC(=O)NCC(=O)OCc2ccccc2)CC1
0.14	Active	4.5	COc1cc(N)c(Cl)cc1C(=O)OCCN1CCC(NC(=O)NCCOCCOCCOCCOCCOCCOCCOCCOCCn2cc(CNC(=O)NCCCN(CCCCN(CCCNC(=O)NCc3cn(CCOCCOCCOCCOCCOCCOCCOCCOCCNC(=O)NC4CCN(CCOC(=O)c5cc(Cl)c(N)cc5OC)CC4)nn3)CCCNC(=O)NCc3cn(CCOCCOCCOCCOCCOCCOCCOCCOCCNC(=O)NC4CCN(CCOC(=O)c5cc(Cl)c(N)cc5OC)CC4)nn3)CCCNC(=O)NCc3cn(CCOCCOCCOCCOCCOCCOCCOCCOCCNC(=O)NC4CCN(CCOC(=O)c5cc(Cl)c(N)cc5OC)CC4)nn3)nn2)CC1
0.28	Active	4	COc1cc(N)c(Cl)cc1C(=O)OCCN1CCC(NC(=O)NCCOCCOCCNC(=O)NC2CCN(CCOC(=O)c3cc(Cl)c(N)cc3OC)CC2)CC1

Reference: ChEMBL document CHEMBL4138046, “Multivalent ligands for the serotonin 5-HT4 receptor” (Medchemcomm, 2017)
